Bioassay records from PubChem BioAssay.
Compounds with a hit are over-represented: about 1.8% of the library has one in this group of screens.
S1P2 antag: human S1P2 receptor antagonists, primary screen, cell-based; cell-based S1P2 antagonist assay, inhibition at 5 uM; Sphingosine 1-phosphate receptor 2 (Homo sapiens), O95136; inhibition, % at 5 µM; AID 736, 2007; 0.21% of 97,000 active; in the data active = inhibition above about 45%;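 also: CRE beta-lactamase reporter cells expressing human S1P2 stimulated with S1P; 0% = agonist at EC80 alone and 100% = agonist plus reference antagonist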
GALR2 agonist: GALR2 receptor agonists, primary screen, cell-based; GALR2-expressing cells, agonist activation read-out; 0.48% of 140,000 active; activation, % (no concentration beside the values); AID 803, 2007; in the data active = activation above about 5%, passing the limit was not always enough;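 also: 0% = vehicle buffer wells and 100% = reference agonist at full effect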
Rev-RRE block: HIV-1 Rev-RRE binding inhibitors, primary screen, biochemical, FRET, protein-RNA interaction. P05866. Rev peptide-RRE RNA binding. inhibition, % at 8 µM. 0.79% of 97,000 active;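 active = inhibition above the screen-wide mean plus 3 SD, cut at about 35% in these data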;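 also: 0% = median DMSO wells and 100% = median Neomycin B control wells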
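Test system: Cy5-tagged RRE RNA duplex with fluorescein-tagged Rev peptide; Probe or stimulus: labelled Rev peptide; Schedule: 5 min preincubation and 15 min binding, 25 °C; Signal: FRET fluorescence readout; Evaluation: % inhibition from 671/540 nm acceptor-to-donor ratio, scaled between controls; Control set: DMSO and neomycin B.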
S1P2 ag: S1P2 receptor agonists, primary screen, cell-based; 0.46% of 97,000 active; activation, % at 4.5 µM; S1P2-expressing cell line, agonist reporter read-out; in the data active = activation above about 16%;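 also: 0% = vehicle low control and 100% = maximal reference agonist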
GALR2 blocker: GALR2 antagonists in receptor-expressing cells, primary screen | Galanin receptor type 2 (Homo sapiens), O43603 | antagonist mode | inhibition, % at 4 µM | 0.39% of 140,000 active; in the data active = inhibition above about 27%;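 also: cells stimulated with galanin 1-16 at roughly its EC80; 0% = agonist challenge control and 100% = basal control without agonist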
EphB4 antag: EphB4-ephrin-B2 interaction antagonists, primary screen, biochemical, TNYL-RAW peptide probe, fluorescence polarization. Ephrin type-B receptor 4 (Homo sapiens), P54760. EphB4 LBD / TNYL-RAW-Alexa532 peptide. inhibition, % at 7 µM. 0.15% of 97,000 active. AID 720, 2007;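 active = inhibition above the screen-wide mean inhibition plus 3 SD, cut at about 15% in these data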;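 also: 0% = DMSO wells and 100% = excess unlabeled TNYL-RAW peptide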
Numbers without * were called inactive; i = inactive; nt = no result given; [ ] = remark or other dose.

SMILES	S1P2 antag	GALR2 agonist	Rev-RRE block	S1P2 ag	GALR2 blocker	EphB4 antag
CC(C)OCCCNC(=O)c1c(N)n(Cc2cccs2)c2nc3ccccc3nc12	nt	29*	nt	nt	-11	nt
Cc1nn(Cc2ccccc2)c(C)c1C(=O)OCC(=O)Nc1ccccc1SCC#N	16	-2	61*	-9	-1	5
CCN(CC)c1ccc(N=Cc2c(O)n(-c3cc(OC)ccc3OC)c(=O)[nH]c2=O)cc1	9	-4	64*	-5	3	-11
Cc1csc(=N)n1Cc1ccccc1	nt	0	nt	nt	-7	nt
C/C(=N\N1CCCCC1c1cccnc1)c1c(O)n(C2CCCCC2)c(=S)[nH]c1=O (configuration not stated)	nt	2	nt	nt	-42	nt
CC(C)CCNC(=O)c1c(N)n(Cc2ccc3c(c2)OCO3)c2nc3ccccc3nc12	-98	10	19	129*	-12	1
COCCNC(=O)c1c(N)n(CCC(C)C)c2nc3ccccc3nc12	-34	16*	16	16*	-13	2
CC1(C)C(c2ccccc2)=NC(c2cccnc2)N1O (configuration not stated)	-30	0	4	-3	-4	-3
COCCCn1c(N)c(C(=O)OCCOC)c2nc3ccccc3nc21	nt	1	nt	nt	8	nt
CC(=NCCC1=CCCCC1)c1c(O)[nH]c(=O)[nH]c1=O	8	-1	8	-6	10	5
Cc1cccc(N2C(=O)NC(=O)/C(=C\c3cccn3-c3ccc(Cl)cc3)C2=O)c1	56*	-1	22	-6	8	-2
COc1ccc(NP(=O)(Nc2ccc(OC)cc2)Oc2ccccc2)cc1	nt	1	nt	nt	-3	nt
COc1ccc(P2(=O)Nc3ccccc3N2)cc1	5	-1	61*	-3	19	-2
CN1/C(=C\C=C\C2=[N+](C)c3ccc4ccccc4c3C2(C)C)C(C)(C)c2ccccc21	95*	1	i	-5	-51	-75
CSc1ncc(/C=C2/C(=O)NC(=O)N(c3ccc(C(C)C)cc3)C2=O)cn1	nt	5.1*	nt	nt	-2	nt
CCOC(=O)C1CCN(/C=C2/C(=O)NC(=O)N(Cc3ccco3)C2=O)CC1	nt	-1	nt	nt	7	nt
Nc1c(C(=O)NCc2ccco2)c2nc3ccccc3nc2n1CCN1CCCCC1	-1	8	24	28*	-11	-4
CN1C(=O)/C(=C/c2ccc(N3CCCCCC3)o2)C(=O)NC1=S	-27	-2	126*[fluorescence artefact?]	1	-9	-7
O=c1[nH]c(=O)n(Cc2ccco2)c(O)c1/C=N/N1CCCCCC1	nt	0	nt	nt	-1	nt
O=C1NC(=S)N(c2ccc(Cl)cc2)C(=O)/C1=C/N1CCN(C(=O)c2ccco2)CC1	5	-3	41*	-8	-1	-2
Cc1ccc(C(=O)NC(O)C(Cl)(Cl)Cl)cc1 (configuration not stated)	nt	1	nt	nt	-5	nt
Cc1cc(OC(=O)c2ccco2)c2c3c(c(=O)oc2c1)CCCC3	-8	0	10	-2	9	15*
CCCC(C)C(=O)NC1CCSC1=O (configuration not stated)	-6	0	3	-3	-1	-4
O=C1NC(=O)C(=Cc2cn(CCOc3ccc4c(c3)OCO4)c3ccccc23)C(=O)N1	-7	0	44*	-2	-1	-4
CC(C)CNC(=O)c1c(N)n(Cc2ccc3c(c2)OCO3)c2nc3ccccc3nc12	-140	40*	19	67*	-37	9
CCOC(=O)C(=CNc1ccc(C(O)(C(=O)OCC)C(F)(F)F)cc1C)C(=O)OCC (configuration not stated)	nt	2	nt	nt	-9	nt
N#Cc1c(/N=C/c2c(O)n(Cc3ccco3)c(=O)[nH]c2=O)sc2c1CCCC2	23	0	40*	-5	7	4
O=C1NCCN2CCCC12 (configuration not stated)	-14	-2	3	-3	2	-12
Cc1cc(C)c(-n2c(O)c(/C=N/N3CCCCC3c3cccnc3)c(=O)[nH]c2=O)c(C)c1 (configuration not stated)	nt	1	nt	nt	-5	nt
